Measured values taken from PubChem BioAssay.
Calls of active or inactive are those of the source.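 The calls were made as follows, unless noted: active = current rise at least 3 SD above the untreated control mean in each of two repeat wells; inactive = the rest.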

Columns and labels:
[1] = nonspecific flux increase, KCNQ1-free cells – parental CHO cells, counter-screen for KCNQ1 potentiator project (AID 493006;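 active = duplicate-averaged activation above buffer control mean plus 5 SD of those controls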;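 as to activation: fluorescence ratio of max minus min over baseline after K+ and Tl+ depolarization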); settings: parental CHO-K1 cells, FluxOR thallium flux, at 10 µM; active compounds read high
Summary of the method: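 Material: untransfected host CHO-K1 cells with FluxOR thallium dye. Timing: overnight 37 °C plating, 90 min RT dye, 20 min compound. Detection: kinetic FluxOR fluorescence, 10 s baseline, 110 s after stimulus. Read-out basis: max-minus-min fluorescence over baseline, percent of buffer-to-R-L3 span. Replicates: duplicate wells per compound, percent values averaged.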

[2] = target: Potassium voltage-gated channel subfamily KQT member 1 (Homo sapiens) (UniProt P51787); assay: enhancement of KCNQ1 channel thallium flux – FluxOR thallium flux, CHO cells, duplicates, confirmation (AID 493007;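 active = potentiation averaged over duplicate wells exceeding buffer-only control mean by more than 3 SD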;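 as to outcome: cells depolarized by a potassium plus thallium sulfate stimulus after compound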); settings: KCNQ1 cell line, FluxOR thallium flux fluorescence, at 10 µM; active compounds read high, % of reference activator effect, buffer zero
Summary of the method: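 Test system – KCNQ1-expressing CHO cell line · Incubation – FluxOR dye loading 90 min, compound exposure 20 min, room temperature · Detection – FluxOR Tl+ flux fluorescence, 10 s baseline plus 110 s recording · Controls – buffer-only wells as 0% and R-L3 activator as 100%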

[3] = target: Potassium voltage-gated channel subfamily KQT member 2 (Rattus norvegicus) (UniProt O88943); assay: KCNQ2 thallium flux enhancement – KCNQ2-CHO-K1 cells, selectivity assay for KCNQ1 potentiator project (AID 493009;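 active = mean duplicate potentiation above the buffer control mean plus 5 SD of buffer wells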;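 also: assay conditions were tuned for KCNQ1 rather than KCNQ2 modulators; signal is max minus min fluorescence divided by baseline after thallium stimulus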); settings: FluxOR thallium flux fluorescence, at 10 µM; active compounds read high, scaled: buffer 0, activator control 100
[4] = target: Potassium voltage-gated channel subfamily KQT member 1 (Homo sapiens) (UniProt P51787); assay: KCNQ1 activators by electrophysiology – IonWorks patch clamp, KCNQ1-CHO cells, orthogonal assay for KCNQ1 potentiator project, confirmation (AID 493184); settings: automated patch clamp current, at 10 µM; active compounds read high
Summary of the method: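 Read-out: Percent current increase versus pre-compound level | Assay system: CHO cells carrying KCNQ1 | Measured by: Automated perforated-patch electrophysiology | Medium: External bath solution at pH 7.4 | Dosing: One dose, 10 µM final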

Chain of Potassium voltage-gated channel subfamily KQT member 1 (Homo sapiens) (P51787 whole entry, looked up): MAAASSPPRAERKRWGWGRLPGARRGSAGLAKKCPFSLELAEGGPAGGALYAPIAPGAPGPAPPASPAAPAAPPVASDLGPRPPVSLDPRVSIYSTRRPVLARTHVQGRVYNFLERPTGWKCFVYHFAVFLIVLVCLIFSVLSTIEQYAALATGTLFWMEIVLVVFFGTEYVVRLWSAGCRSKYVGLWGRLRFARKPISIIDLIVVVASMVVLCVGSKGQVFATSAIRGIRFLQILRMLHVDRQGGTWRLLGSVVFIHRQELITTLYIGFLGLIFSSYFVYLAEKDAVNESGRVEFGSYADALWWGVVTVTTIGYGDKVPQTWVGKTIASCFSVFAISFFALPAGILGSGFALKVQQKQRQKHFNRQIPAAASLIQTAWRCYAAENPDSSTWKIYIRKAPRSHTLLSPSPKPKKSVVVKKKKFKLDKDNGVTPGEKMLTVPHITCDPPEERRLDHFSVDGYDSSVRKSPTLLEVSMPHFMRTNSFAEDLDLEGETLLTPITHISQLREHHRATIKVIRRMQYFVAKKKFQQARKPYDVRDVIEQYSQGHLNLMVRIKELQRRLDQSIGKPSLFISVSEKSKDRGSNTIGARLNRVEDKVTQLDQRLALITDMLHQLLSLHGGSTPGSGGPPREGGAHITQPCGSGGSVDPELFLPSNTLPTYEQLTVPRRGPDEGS
Chain of Potassium voltage-gated channel subfamily KQT member 2 (Rattus norvegicus) (O88943 whole entry, looked up): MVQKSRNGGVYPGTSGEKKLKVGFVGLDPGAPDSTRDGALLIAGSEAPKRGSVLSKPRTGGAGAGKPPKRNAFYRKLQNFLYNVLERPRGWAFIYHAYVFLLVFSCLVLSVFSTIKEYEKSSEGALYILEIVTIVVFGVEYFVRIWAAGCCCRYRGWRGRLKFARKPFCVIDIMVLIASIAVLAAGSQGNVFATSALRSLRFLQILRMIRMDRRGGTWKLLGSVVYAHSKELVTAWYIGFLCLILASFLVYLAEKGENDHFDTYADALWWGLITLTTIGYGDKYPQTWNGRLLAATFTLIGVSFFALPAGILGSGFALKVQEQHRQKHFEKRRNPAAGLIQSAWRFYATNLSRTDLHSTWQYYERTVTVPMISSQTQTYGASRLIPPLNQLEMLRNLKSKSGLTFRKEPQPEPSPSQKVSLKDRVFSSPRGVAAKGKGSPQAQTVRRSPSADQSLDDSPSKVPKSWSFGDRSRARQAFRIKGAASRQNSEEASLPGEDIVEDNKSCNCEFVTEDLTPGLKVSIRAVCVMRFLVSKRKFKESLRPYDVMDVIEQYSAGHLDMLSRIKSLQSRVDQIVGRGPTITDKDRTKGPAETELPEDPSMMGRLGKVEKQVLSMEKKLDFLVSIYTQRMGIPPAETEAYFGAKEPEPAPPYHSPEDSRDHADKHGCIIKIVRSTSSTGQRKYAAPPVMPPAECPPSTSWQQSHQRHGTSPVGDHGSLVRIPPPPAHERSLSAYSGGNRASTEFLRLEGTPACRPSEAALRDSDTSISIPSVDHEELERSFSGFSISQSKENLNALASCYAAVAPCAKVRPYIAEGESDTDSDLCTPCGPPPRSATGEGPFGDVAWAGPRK

SMILES	outcome [1]	outcome [2]	outcome [3]	outcome [4]	activation [1]	potentiation [2]	potentiation [3]
O=C(Nc1ccccc1Cl)N1CCN(c2ccccn2)CC1	inactive	inactive	inactive	inactive			
O=C(Nc1ccc(N2CCCCC2)cc1)c1cccnc1Cl	inactive	inactive	inactive	inactive			
COc1cccc(C(=O)NC(=S)N2c3ccccc3CC2C)c1OC (stereo not given)	inactive	inactive	inactive	inactive			
CC1C/C(=C/c2ccncc2)C(=O)/C(=C/c2ccncc2)C1 (stereo not given)	inactive	inactive	inactive	inactive			
COC(=O)c1sc(NC(=S)NC(=O)c2ccccc2C)nc1C				inactive	187% (active)	50% (active)	204% (active)
Cc1ccc(C2C(/C=C3/SC(=S)NC3=O)=C(c3cccs3)Oc3ccccc32)cc1 (stereo not given)			inactive	inactive	142% (active)	33% (active)	
O=C(NC(=S)Nc1cccc(C(F)(F)F)c1)c1csnn1				inactive	595% (active)	308% (active)	618% (active)
CCN(c1ccccc1)S(=O)(=O)c1ccc(NC(=O)c2nc(S(C)(=O)=O)ncc2Cl)cc1	inactive	inactive		inactive			156% (active)
CCc1ccc(OCC(=O)Nc2ccc(S(=O)(=O)N3CCOCC3)cc2)cc1	inactive	inactive	inactive	inactive			
CON/C=N/C(=S)Nc1ncc(C(F)(F)F)cc1Cl				inactive	283% (active)	87.5% (active)	337% (active)
O=C(O)CCCN1C(=O)C2C3c4ccccc4C(c4ccccc43)[C@@H]2C1=O (stereo not given in full)	inactive	inactive	inactive	inactive			
COc1ccc(N2CCN(C(=S)NC(=O)c3cccs3)CC2)c([N+](=O)[O-])c1				inactive	139% (active)	74.5% (active)	232% (active)
CSc1ccc(NC(=O)CC(C)=O)cc1	inactive	inactive	inactive	inactive			
CC(=O)Oc1c(-c2ccco2)oc2ccccc2c1=O				inactive	216% (active)	31% (active)	244% (active)
Cc1ccccc1-n1c(C)cc(/C=N/NC(=O)c2ccncc2)c1C	inactive			inactive		25% (active)	165% (active)
O=C(NC(=S)Nc1ccc(N2CCCCC2)cc1)c1ccco1				inactive	214% (active)	180% (active)	228% (active)
COCCn1cnc2c1c(=O)n(CC#N)c(=O)n2Cc1ccccc1	inactive	inactive	inactive	inactive			
COc1cccc(NC(=O)NCC2CCN(Cc3ccc(F)cc3)CC2)c1	inactive	inactive	inactive	inactive			
Fc1ccccc1Nc1nc(Cl)nc(Cl)n1	inactive	inactive	inactive	inactive			
CC(NC(=O)CS(=O)(=O)c1ccccc1)c1ccccc1 (stereo not given)	inactive	inactive	inactive	inactive			

SMILES	outcome [1]	outcome [2]	outcome [3]	outcome [4]	activation [1]	potentiation [2]	potentiation [3]
COc1ccc(CNC(=O)C2CC(c3cccc(OC)c3)=NO2)cc1 (stereo not given)	inactive	inactive	inactive	inactive			
COc1cccc(Oc2cnc(N)nc2-c2ccc(OC)cc2O)c1	inactive	inactive	inactive	inactive			
COc1cc2c(cc1OC)CN(C(=O)CNC(=O)c1ccc(OC(F)F)cc1)CC2	inactive	inactive	inactive	inactive			
C=CCn1c(-c2cc(-c3ccc(C)cc3)nc3ccccc23)n[nH]c1=S				inactive	138% (active)	108% (active)	170% (active)
O=C(c1cc([N+](=O)[O-])cc([N+](=O)[O-])c1)N1CCCc2ccccc21	inactive	inactive	inactive	inactive			
N#Cc1ccc(-c2nc3cc(Cl)ccc3c(=O)n2O)cc1				inactive	189% (active)	29.5% (active)	176% (active)
O=c1c2ccc(Cl)cc2nc(-c2ccc([N+](=O)[O-])cc2)n1O				inactive	345% (active)	90.5% (active)	428% (active)
CC/C(=N/NC(=O)c1ccc(Br)o1)c1ccc(Cl)cc1	inactive	inactive	inactive	inactive			
NS(=O)(=O)c1ccc(NC(=S)Nc2ccc(OCc3ccccc3)cc2)cc1	inactive	inactive	inactive	inactive			
C#CCOCCOCCOCCNc1nc(N2CCN(C(=O)C([C@@H](C)CC)n3cc(C(N)Cc4ccc(O)cc4)nn3)CC2)nc(N2CCN(C(=O)[C@H](CCC(=O)O)n3cc(C(N)CC(C)C)nn3)CC2)n1 (stereo not given in full)	inactive	inactive	inactive	inactive			
CCCCn1c(=S)[nH]c2ncccc2c1=O	inactive			inactive		34.5% (active)	173% (active)
OC(c1cc(C(F)(F)F)nc2c(Cl)cc(Cl)cc12)C1CCCCN1 (stereo not given)	inactive	inactive	inactive	inactive			
COc1cccc(NC(=O)c2cncs2)c1	inactive	inactive	inactive	inactive			
C(=N\NC(=Nc1ccccc1)c1ccccn1)/c1ccccn1	inactive	inactive	inactive	inactive			
CN1C(=O)NC(c2ccc(O)cc2)C(C(=O)c2cccs2)C1(O)C(F)(F)F (stereo not given)	inactive	inactive	inactive	inactive			
CCC(CC)c1nnc(NC(=O)c2cc(C(=O)OC)cc([N+](=O)[O-])c2)s1				inactive	366% (active)	179% (active)	419% (active)
CC(C)NC(=O)/C(=C/c1cn(-c2ccccc2)nc1-c1cccc([N+](=O)[O-])c1)NC(=O)c1ccccc1	inactive	inactive	inactive	inactive			
Cc1ccccc1C(=O)Nc1nc(=S)ss1				inactive	250% (active)	72% (active)	267% (active)
CC(C)(C)C1C/C(=C/c2ccccn2)C(=O)/C(=C/c2ccccn2)C1 (stereo not given)	inactive	inactive	inactive	inactive			
O=C(COc1ccc2ccccc2c1)NNC(=O)[C@@H]1CCCC[C@@H]1C(=O)O	inactive	inactive	inactive	inactive			

SMILES	outcome [1]	outcome [2]	outcome [3]	outcome [4]	activation [1]	potentiation [2]	potentiation [3]
Cc1ccc(C)c(SCC(=O)NC(=O)Nc2ccc3c(c2)OCCO3)c1	inactive	inactive	inactive	inactive			
COc1ccc(-n2c(NCCN(C)C)nc3sc4c(c3c2=O)CCCCC4)cc1	inactive	inactive	inactive	inactive			
O=C(NC(=S)N1CCN(c2ccc(C(F)(F)F)cc2[N+](=O)[O-])CC1)c1cccs1				inactive	176% (active)	75% (active)	215% (active)
CCOc1ccc(CCNC(=O)CSc2nc3ncc(Cl)cc3[nH]2)cc1OCC	inactive	inactive	inactive	inactive			
CCOc1ccc(NC(=O)CN(C)C(=O)c2c(-c3c(F)cccc3Cl)noc2C)cc1OCC	inactive	inactive	inactive	inactive			
Cn1c(O)c(N=Nc2nc(-c3ccccc3)cs2)c2ccccc21				inactive	510% (active)	385% (active)	677% (active)
Cc1ccc(C(=O)N2CCNC(=O)C2CC(=O)Nc2ccc(F)cc2)cc1C (stereo not given)	inactive		inactive	inactive		37.5% (active)	
CS(=O)(=O)NN1C(=O)c2ccccc2NC1c1ccccc1F (stereo not given)			inactive	inactive	143% (active)	32.5% (active)	
COc1ccc(C(=O)N2CCC(n3nccc3NC(=O)C3CCOC3)CC2)cc1 (stereo not given)	inactive	inactive	inactive	inactive			
CCOC(=O)CN1C(=O)N(CC)C(C)=C(C(=O)OC)[C@@H]1c1ccccc1	inactive	inactive	inactive	inactive			
C=CCN(CC=C)C(=S)NC(=O)c1ccc(OC)c(Br)c1				inactive	506% (active)	199% (active)	474% (active)
Cc1ccc(NC(=S)N2CCC(N(C)CC3CCCO3)CC2)cc1 (stereo not given)	inactive		inactive	inactive		19.5% (active)	
O=C(NCCN1CCOCC1)[C@H](Cc1ccccc1)N1C(=O)c2ccccc2C1=O	inactive			inactive		26% (active)	155% (active)
CC(C)Cc1ccc(C(C)C(=O)Nc2ccc(O)cc2)cc1 (stereo not given)	inactive	inactive	inactive	inactive			
CCOCCc1c(O)nc(SC)[nH]c1=O	inactive	inactive	inactive	inactive			
Cc1cc(C)cc(NC(=O)C(Sc2ncnc3ccccc23)c2ccccc2)c1 (stereo not given)	inactive	inactive	inactive	inactive			
CC(=O)NC(CC(=O)O)C(=O)O (stereo not given)	inactive	inactive	inactive	inactive			
Cc1nc(SCC(=O)NCC2CCCO2)c2c3c(sc2n1)CCCC3 (stereo not given)				inactive	158% (active)	55% (active)	197% (active)
O=C(Nc1ccc(N2CCN(c3ccc(O)cc3)CC2)cc1)Oc1ccccc1	inactive	inactive	inactive	inactive			
NC(=O)CSc1nnc(-c2ccccc2Br)n1-c1cccc(C(F)(F)F)c1	inactive		inactive	inactive		43.5% (active)	
